Measurements: ChEMBL document CHEMBL4477183, “Antimicrobial Peptide from the Wild Bee Hylaeus signatus Venom and Its Analogues: Structure-Activity Study and Synergistic Effect with Antibiotics” (J Nat Prod, 2016)

Legend:
Staphylococcus aureus [1] = experiment: Antimicrobial activity against Staphylococcus aureus clinical isolates from university hospital in Motol assessed as reduction in bacterial growth after 20 hrs by drop diffusion test; type: functional
Escherichia coli = experiment: Antimicrobial activity against Escherichia coli assessed as reduction in bacterial growth after 20 hrs by […]; type: functional
How it was run: (§1)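 Broth microdilution in LB (YPG for C. albicans) with 2-fold serial dilutions, final 0.1–100 μM. Mid-log cells grown 3–5 h at 37 °C were added at about 5 × 10^5 cfu/mL, then incubated 20 h at 37 °C with shaking. A540 was read every 15 min to build growth curves. Medium with cells served as growth control; at least three runs in duplicate.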

Pseudomonas aeruginosa [2] = experiment: Antimicrobial activity against Pseudomonas aeruginosa 5482 assessed as reduction in bacterial growth after 20 hrs […]; type: functional; conditions: Pseudomonas aeruginosa, 5482, 20 h; how it was run: as §1
Pseudomonas aeruginosa [3] = experiment: Antimicrobial activity against Pseudomonas aeruginosa clinical isolates assessed as reduction in bacterial growth after 20 hrs by […]; type: functional; how it was run: as §1
[4] = Hemolytic activity in human type RBC after 1 hr; type: ADME, cell-based, Erythrocyte; conditions: red blood cells (erythrocytes), read-out: LC50
How it was run: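 Peptides at 2.5–400 μM were incubated with a 4% suspension of human erythrocytes in physiological solution for 1 h at 37 °C, then centrifuged at 250g for 5 min; supernatant A540 was read. Saline-treated cells gave 0% lysis and 0.2% Triton X-100 gave 100%. LC50 is the concentration lysing 50% of cells; duplicates in at least two independent experiments.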

Candida albicans = experiment: Antifungal activity against Candida albicans assessed as reduction in fungal growth after 20 hrs by […]; type: functional; how it was run: as §1
Micrococcus luteus = experiment: Antimicrobial activity against Micrococcus luteus assessed as reduction in bacterial growth after 20 hrs by […]; type: functional; how it was run: as §1
Bacillus subtilis = experiment: Antimicrobial activity against Bacillus subtilis assessed as reduction in bacterial growth after 20 hrs by […]; type: functional; how it was run: as §1
Staphylococcus aureus [5] = experiment: Antimicrobial activity against Staphylococcus aureus clinical isolates assessed as FIC index in presence of amoxicillin after 20 hrs by drop diffusion test; type: functional
Pseudomonas aeruginosa [6] = experiment: Antimicrobial activity against Pseudomonas aeruginosa clinical isolates assessed as FIC index in presence of tetracycline after 20 hrs by drop diffusion test; type: functional
Pseudomonas aeruginosa [7] = experiment: Antimicrobial activity against Pseudomonas aeruginosa clinical isolates assessed as FIC index in presence of rifampicin after 20 hrs by drop diffusion test; type: functional
Pseudomonas aeruginosa [8] = experiment: Ratio of MIC for Pseudomonas aeruginosa to PC50 for induction of permeabilization in Pseudomonas aeruginosa; type: functional
How it was run: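 PC50: washed 10^8 cfu/mL cells in PBS pH 7 with PI 10 μg/mL, peptide 0.31–80 μM, 90 min at 37 °C dark, fluorescence 544/620 nm as % of 4 μM octenidine, interpolated from log-concentration curve.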

Staphylococcus aureus [9] = experiment: Antimicrobial activity against Staphylococcus aureus 6271 assessed as reduction in bacterial growth after 20 hrs by broth microdilution assay; conditions: Staphylococcus aureus, 6271, 20 h
[10] = system: Staphylococcus epidermidis; experiment: Antimicrobial activity against Staphylococcus epidermidis assessed as reduction in bacterial growth after 20 hrs by broth microdilution assay
Staphylococcus aureus [11] = experiment: Antimicrobial activity against Staphylococcus aureus clinical isolates from Liberec regional hospital assessed as reduction in bacterial growth after 20 hrs by broth microdilution assay
Staphylococcus aureus [12] = experiment: Antimicrobial activity against Staphylococcus aureus clinical isolates from Liberec regional hospital assessed as reduction in bacterial growth after 20 hrs by […]; type: functional; how it was run: as §1

| Substance | MIC (Staphylococcus aureus [1]) [µM] | MIC (Escherichia coli) [µM] | MIC (Pseudomonas aeruginosa [2]) [µM] | MIC (Pseudomonas aeruginosa [3]) [µM] | HC50 at 1 h [4] [µM] | MIC (Candida albicans) [µM] | MIC (Micrococcus luteus) [µM] | MIC (Bacillus subtilis) [µM] | fractional inhibitory concentration index (FICI) (Staphylococcus aureus [5]) | fractional inhibitory concentration index (FICI) (Pseudomonas aeruginosa [6]) | fractional inhibitory concentration index (FICI) (Pseudomonas aeruginosa [7]) | Ratio (Pseudomonas aeruginosa [8]) | MIC (Staphylococcus aureus [9]) [µM] | MIC [10] [µM] | MIC (Staphylococcus aureus [11]) [µM] | MIC (Staphylococcus aureus [12]) [µM] |
| --- | --- | --- | --- | --- | --- | --- | --- | --- | --- | --- | --- | --- | --- | --- | --- | --- |
| H-GILSSLWKKLKKWIAK-NH2 | 2 | 2.5 | 13 | 24 | 57 | 13 | ≤ 3 | ≤ 7 | 0.58 | 0.42 | 0.29 | 19 | 2.5 | 1.6 | 1.8 | – |
| H-GILSSWLKKLKKIIAK-NH2 | 16 | 11 | 4 | 5.9 | > 400 | 17 | ≤ 3 | ≤ 7 | 0.37 | 0.65 | 0.4 | – | 16 | 2 | – | 6.6 |
| H-GIMSSLMKKLAKHIAK-NH2 | 63 | 15 | 7.9 | 20 | > 400 | 14 | ≤ 3 | ≤ 7 | 0.31 | 0.54 | 0.25 | – | 63 | 6.2 | 35 | – |
| H-GIMSSLMKKLAKIIAK-NH2 | 10 | 3.7 | 4.5 | 9.3 | 88 | 11 | ≤ 3 | ≤ 7 | 0.5 | 0.79 | 0.43 | – | 9 | 5 | 5.2 | – |
| H-GIMSSLMKKLAKIIKK-NH2 | 17 | 15 | 5.2 | 10 | > 400 | 7.6 | ≤ 3 | ≤ 7 | 0.38 | 0.54 | 0.42 | – | 33 | 2.9 | 8.6 | – |
| H-GIMSSLMKKLKKIIKK-NH2 | 65 | 22 | 7.1 | 9.9 | > 400 | 6.3 | ≤ 3 | ≤ 7 | 0.17 | 0.63 | 0.36 | – | 54 | 1.7 | 18 | – |
| H-GKLSSLWKKLKKIIAK-NH2 | 27 | 20 | 6.8 | 19 | > 400 | 34 | ≤ 3 | ≤ 7 | 0.25 | 0.54 | 0.29 | – | 26 | 2.5 | 11 | – |
| H-KILSSLLKKLKKIIAK-NH2 | 10 | 16 | 5 | 16 | 364 | 25 | ≤ 3 | ≤ 7 | 0.29 | 0.71 | 0.26 | – | 32 | 1.4 | – | 5.5 |
